Calb biofilm kill – mixtures killing C. albicans biofilm | inhibition, % at 7.6 µM | C. albicans biofilm persisters + clotrimazole, fluorescence viability; primary screen in compound mixtures of four per well | 0.02% of 120,000 active;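 active = inhibition above 30.3% in the primary screen of four-compound pools, then above 30% when the compound was retested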;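 note: compounds exposed to preformed 24 h biofilms for 48 h; 0% = untreated biofilm control and 100% = clotrimazole plus chlorhexidine kill blank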
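Assay system: C. albicans biofilms / Medium: RPMI/MOPS medium, pH 7.0 / Schedule: biofilm formation 24 h, compound exposure 48 h, 37 °C / Measured by: Alamar Blue fluorescence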
TNAP inh hi DEA – TNAP (human) inhibition, high acceptor; P05186; purified TNAP, CDP-star luminescence, 1 M DEA; inhibition, % at 20 µM; 0.03% of 200,000 active; AID 1135;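 active = over 50% inhibition of tissue-nonspecific alkaline phosphatase at 20 µM in the single-dose screen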;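 note: plate controls were DMSO wells for no effect and EDTA-quenched wells as full inhibition for full effect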
Target sequence (P05186 whole entry, looked up): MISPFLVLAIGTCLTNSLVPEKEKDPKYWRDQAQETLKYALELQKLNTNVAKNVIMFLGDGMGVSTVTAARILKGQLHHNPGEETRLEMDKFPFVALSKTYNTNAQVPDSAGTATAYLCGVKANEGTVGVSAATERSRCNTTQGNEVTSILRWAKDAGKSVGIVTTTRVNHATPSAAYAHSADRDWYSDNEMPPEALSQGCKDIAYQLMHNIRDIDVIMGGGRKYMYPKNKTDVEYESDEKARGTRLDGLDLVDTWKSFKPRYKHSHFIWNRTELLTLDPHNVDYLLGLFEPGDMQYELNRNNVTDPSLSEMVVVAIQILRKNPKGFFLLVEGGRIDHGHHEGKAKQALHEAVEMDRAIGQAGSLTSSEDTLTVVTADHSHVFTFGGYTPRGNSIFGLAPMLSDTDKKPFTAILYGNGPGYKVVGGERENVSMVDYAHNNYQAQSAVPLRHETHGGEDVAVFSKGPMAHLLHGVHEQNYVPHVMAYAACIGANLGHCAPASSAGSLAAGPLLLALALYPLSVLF
TNAP act hiacc – activators of human TNAP at high phosphate acceptor concentration; P05186; purified TNAP, CDP-star luminescence, 1 M DEA, 30 min; stronger effect = higher value; 0 = EDTA background, 1 = DMSO-only activity; activation factor at 20 µM; 200,000 tested, under 10 active; AID 1136;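 active = activation factor at least 2 at 20 µM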
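Assay system: human TNAP; Input: enzyme diluted 1/800 final; Reagent: CDP-star luminogenic substrate at 100 µM final; Timing: 30 min, room temperature; Signal: luminescence; Evaluation: TNAP activation factor scaled between EDTA and DMSO control wells.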
TNAP inh noacc – inhibitors of human TNAP without phosphate acceptor; purified TNAP, CDP-star luminescence, 30 min; inhibition, % at 20 µM; 0.26% of 200,000 active;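 active = tissue-nonspecific alkaline phosphatase inhibition above about 50% at 20 µM in the single-dose screen, limit read from the data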;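 note: 0% = DMSO negative control and 100% = EDTA positive control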
An asterisk follows results filed as active; . = not tested or not shown. The list is not random: actives were taken first. Their share in the collection is about 0.26%.

SMILES | Calb biofilm kill | TNAP inh hi DEA | TNAP act hiacc | TNAP inh noacc
NS(=O)(=O)c1ccc(CCNC(=O)CNS(=O)(=O)c2cccc(Br)c2)cc1 | 11 | 12 | 0.9 | 76*
CCc1ccc(C(=O)CSc2n[nH]c(-c3ccncc3)n2)cc1 | . | -4 | 1 | 6
Cc1n[nH]c(C)c1S(=O)(=O)NCCc1ccc(Cl)cc1 | . | -3 | 1 | 61*
Cc1csc(C(=O)NN)c1N(C)C | 21 | . | . | .
Cc1cc(C(=O)CSc2n[nH]c(-c3ccccc3F)n2)c(C)n1Cc1cccs1 | . | 2 | 1 | 91*
Cc1nonc1C1CCCN1Cc1cn[nH]c1-c1ccc2c(c1)OCO2 (configuration not stated) | 11 | -5 | 1.1 | 14
COC(=O)c1cc(-c2cccs2)[nH]n1 | 11 | 0 | 1 | 96*
Nc1c(Cl)ncnc1N/N=C/c1ccc2ccccc2n1 | 16 | 54* | 0.5 | -22
Cc1csc(SCC(=O)c2cc(C)n(Cc3cccs3)c2C)n1 | . | -3 | 1 | -6
CC(=O)NS(=O)(=O)c1cccnc1Nc1cccc(Cl)c1C | 7 | 2 | 1 | -5
CC(C)CC(N=Cc1c(O)c2ccccc2oc1=O)C(=O)O (configuration not stated) | 9 | 2 | 1 | 12
Cc1c(CCOC(=O)C23CC4CC(CC(C4)C2)C3)sc[n+]1CC#N | 9 | -2 | 1 | 57*
CC(C(=O)NCC1CCCO1)N(C(=O)c1snc(C(N)=O)c1N)c1ccccc1 (configuration not stated) | . | -4 | 1 | -14
COc1ccc(C2=NN(c3ccccc3)C(=O)/C2=C\c2ccc(O)c(OC)c2)cc1 | 15 | 41 | 0.6 | 50*
O=C(NCCCO)C(=O)NCCc1ccc(Cl)cc1 | 12 | -1 | 1 | -8
C=CCSc1n[nH]c(-c2ccc(OCCCC)cc2)n1 | . | -2 | 1 | 26
O=C(CSc1n[nH]c(-c2ccccc2)n1)c1ccc(O)c(O)c1 | . | -2 | 1 | 68*
O=C(c1ccccc1)c1cn[nH]c1-c1ccccc1O | . | 1 | 1 | 78*
CCN(C(=O)COC(=O)c1ccc(S(=O)(=O)N2CCCc3ccccc32)cc1)C1CCS(=O)(=O)C1 (configuration not stated) | 10 | -4 | 1 | 0
CC(/C=N/NC(=O)c1cc(-c2cccn2C)n[nH]1)=C\c1ccccc1 | 4 | . | . | .
COc1ccc(-c2nc(N=Nc3ccc(O)cc3)n[nH]2)cc1 | 6 | 29 | 0.7 | 74*
Cn1c(C(=O)N2CCCC(C(=O)c3ccc(C(F)(F)F)cc3)C2)cc(=O)n(C)c1=O (configuration not stated) | 8 | -5 | 1 | -5
Cc1cc(NC(=O)c2sccc2C)n(-c2cccc(Cl)c2)n1 | . | 0 | 1 | -7
O=[N+]([O-])c1ccccc1NC(=S)N/N=C/c1ccc(O)c(O)c1 | 3 | 20 | 0.8 | 85*
O=C(Nc1ccc(Oc2nnc(-c3ccccc3)c3ccccc23)cc1)c1ccccc1 | 23 | 4 | 1 | -3
SMILES | Calb biofilm kill | TNAP inh hi DEA | TNAP act hiacc | TNAP inh noacc
COc1ccc(-c2[nH]ncc2CN2CCCC2c2nonc2C)c(F)c1 (configuration not stated) | 28 | -6 | 1.1 | 51*
COc1ccc(Cc2nnc(N=Nc3c(O)[nH]c4ccc(Br)cc34)[nH]c2=O)cc1 | 4 | 41 | 0.6 | 53*
Cc1[nH]c2ccccc2c1C(=O)CSc1nc2ncc(Cl)cc2[nH]1 | 5 | 1 | 1 | 58*
CCOc1ccc(/C=N/NC(=O)c2cc(-c3cccn3C)n[nH]2)cc1 | 21 | 7 | 0.9 | 79*
CSc1nc(-c2ccc(Cl)cc2)nn1S(=O)(=O)c1ccccc1 | 12 | -3 | 1 | 11
CCCn1c(C(C)NC(=O)c2ccccc2)nc2ccccc21 (configuration not stated) | 14 | -3 | 1 | -11
CCOc1ccc(S(=O)(=O)Nc2ccc(O)c(Sc3ncn[nH]3)c2)cc1 | 9 | 2 | 1 | 77*
CC(=O)Nc1ccc(S(=O)(=O)N(CC(=O)Nc2cc(C)on2)Cc2ccc(F)cc2)cc1 | 9 | . | . | .
NC(=S)N=Nc1c(O)[nH]c2ccccc12 | 21 | 4 | 1 | 65*
Cc1c(CCO)sc[n+]1CC(=O)OCCC12CC3CC(CC(C3)C1)C2 | 0 | 4 | 1 | 62*
Cc1cccc(Oc2nc(-c3cccc([N+](=O)[O-])c3)nc3ccccc23)c1C | . | -1 | 1 | 7
O=C(OCCOc1ccccc1)c1n[nH]c2ccccc12 | 16 | . | . | .
Cc1[nH]n(-c2ccccc2)c(=O)c1/C=N/NC(=O)c1cccc([N+](=O)[O-])c1 | . | -6 | 1.1 | 4
Cc1ccc(NS(=O)(=O)c2cc([N+](=O)[O-])ccc2NNC(=S)Nc2cccc(Cl)c2)c(C)c1 | 19 | 58* | 0.4 | 40
CC1=NN(c2ccccc2)C(=O)/C1=C/C=C/c1ccc(N(C)C)cc1 | 6 | 54* | 0.5 | 50*
C/C(=N\NC(=O)C(=O)N/N=C(\C)c1cccc(O)c1)c1cccc(O)c1 | 17 | -3 | 1 | 55*
Cc1ccc(NS(=O)(=O)c2cc([N+](=O)[O-])ccc2NNC(=S)Nc2cc(C)ccc2C)c(C)c1 | 15 | 41 | 0.6 | 22
Cc1ccc(-n2ncc3c2ncn2c(-c4ccncc4)nnc32)cc1 | . | -2 | 1 | 54*
N#Cc1cc2c(nc1SC1CCCCC1O)CCCC2 (configuration not stated) | . | -4 | 1 | 11
COc1ccc(OC)c(S(=O)(=O)Nc2ccc(O)c(Sc3ncn[nH]3)c2)c1 | . | 1 | 1 | 74*
O=C(Cc1ccccc1)Nc1ccccc1C(=O)N1CCCCCC1 | -1 | -4 | 1 | -14
COc1ccc(/C=C/CN2CCC(CO)(Cc3ccccc3Cl)CC2)cc1 | 9 | -2 | 1 | -2
O=C(CSc1n[nH]c(-c2ccccc2)n1)NCc1cccc(C(=O)O)c1 | 29 | -5 | 1 | 70*
O=c1oc2cc(Cl)ccc2n1CSc1nc2ccccc2s1 | . | -2 | 1 | 5
Nc1n[nH]c(-c2ccccc2[N+](=O)[O-])n1 | 3 | 2 | 1 | 86*
SMILES | Calb biofilm kill | TNAP inh hi DEA | TNAP act hiacc | TNAP inh noacc
CCOc1cc(/C=C2\SC(=S)N(Nc3ccccc3)C2=O)ccc1O | . | 49 | 0.5 | 38
O=C1c2ccccc2C(=O)N1c1n[nH]c(CCc2ccccc2)n1 | . | 0 | 1 | 57*
COc1ccccc1N1C(=O)C2C3C=CC(C3)C2C1=O (configuration not stated) | . | -3 | 1 | -10
CC(C)Sc1nc2ncnc(N)c2[nH]1 | 18 | -2 | 1 | 58*
Cn1cccc1-c1cc(C(=O)O)[nH]n1 | 14 | 2 | 1 | 70*
COc1ccccc1C(=O)Nc1ccc2c(c1)nc1n2CCSC1 | . | 2 | 1 | 68*
Cc1ccc(-c2nc(N=Nc3ccc(O)cc3)n[nH]2)cc1 | 14 | 33 | 0.7 | 68*
COc1ccc(-c2cnnc(N/N=C/c3ccc(O)c(O)c3)n2)cc1 | 8 | 36 | 0.6 | 56*
OC(CNCc1ccccc1Cl)C(F)(F)F (configuration not stated) | 6 | -6 | 1.1 | -10
CC(=O)Nc1ccc(S(=O)(=O)NCC(=O)NCCc2ccc(S(N)(=O)=O)cc2)cc1 | 6 | 4 | 1 | 16
Cc1nn(-c2ccccc2)c(N)c1C1(O)C(=O)Nc2ccccc21 (configuration not stated) | 15 | . | . | .
O=C(O)c1cc(-c2ccccc2Cl)n[nH]1 | . | 10 | 0.9 | 96*
